Results collected from several papers.
Each line is one published result; the experiments were not run side by side.
PDE10A: cAMP and cAMP-inhibited cGMP 3',5'-cyclic phosphodiesterase 10A (PDE10A, Homo sapiens, UniProt Q9Y233)
USP51: Ubiquitin carboxyl-terminal hydrolase 51 (USP51, Homo sapiens, UniProt Q70EK9)
CASP3: Caspase-3 (CASP3, Homo sapiens, UniProt P42574)
AAK1: AP2-associated protein kinase 1 (AAK1, Homo sapiens, UniProt Q2M2I8)

`c1ccc(C(NCCNC(c2ccccc2)c2ccccc2)c2ccccc2)cc1` has an inhibition of 0% (PDE10A; enzyme activity; inhibitor; 10 µM).
`COC(=O)C[C@](O)(CCC(C)(C)O)C(=O)O[C@@H]1C(OC)=C[C@]23CCCN2CCc2cc4c(cc2[C@H]13)OCO4` gave an inhibition of 0% (USP51; enzyme activity; inhibitor; 5 µM).
`Cc1ncc(C)n2nc(/C=C/c3nc(N4CCCC4)cc(N4CCOCC4)n3)nc12` has an inhibition of 3% (Peroxisome proliferator-activated receptor gamma (PPARG, Homo sapiens, UniProt P37231); ligand displacement; 10 µM).
For `CCOC(=O)c1ccc(OC(=O)CCCCCNC(=N)N)cc1`, the inhibition was 2% (CASP3; enzyme activity; inhibitor; 10 µM).
For `CC[C@@]1(O)C(=O)OCc2c1cc1n(c2=O)Cc2cc3ccccc3nc2-1`, the inhibition was 0% (USP51; enzyme activity; inhibitor; 5 µM).
With `O=C(Nc1cccnn1)N1CCN([C@@H]2CCOc3cc(C(F)(F)F)ccc32)CC1` the inhibition was -13% (Melanin-concentrating hormone receptor 1 (MCHR1, Homo sapiens, UniProt Q99705); cell-free assay; 20 µM).
`CC(=O)N[C@@H](CC(=O)O)C(=O)N[C@@H](CC(N)=O)C(=O)N[C@@H](CC(C)C)C(=O)N[C@H](C=O)CC(=O)O` gave an inhibition of 25% (CASP3; enzyme activity; inhibitor; 10 nM).
`C[C@H](C(=O)N[C@H]1COc2ccccc2[C@@H]1S(C)(=O)=O)c1ccc(F)cc1` has an inhibition of -4% (PDE10A; enzyme activity; inhibitor; 10 µM).
For `C#Cc1n[nH]c2c(-c3cn([C@@H](C)c4ccccc4)c(=O)[nH]c3=O)cc(F)cc12`, the inhibition was -0.1% (AAK1; enzyme activity; inhibitor; 0.1 µM).
`O=C(O[C@@H]1Cc2c(O)cc(O)cc2O[C@@H]1c1cc(O)c(O)c(O)c1-c1c([C@H]2Oc3cc(O)cc(O)c3C[C@H]2OC(=O)c2cc(O)c(O)c(O)c2)cc(O)c(O)c1O)c1cc(O)c(O)c(O)c1` gave an inhibition of 25% (Tyrosine-protein phosphatase non-receptor type 22 (PTPN22, Homo sapiens, UniProt Q9Y2R2); enzyme activity; inhibitor; fluorescence; 10 µM).
`COc1cccc2c1cc([N+](=O)[O-])c1c(C(=O)O)cc3c(c12)OCO3` gave an inhibition of 36% (USP51; enzyme activity; inhibitor; 5 µM).
`CN(C)C(=O)COC(=O)Cc1ccc(OC(=O)c2ccc(NC(=N)N)cc2)cc1` has an inhibition of 0% (CASP3; enzyme activity; inhibitor; 10 µM).
`C[C@H]1C(=O)O[C@@H]2CCN3CC=C(COC(=O)[C@](C)(O)[C@]1(C)O)[C@H]23` has an inhibition of 42% (USP51; enzyme activity; inhibitor; 5 µM).
For `Cn1cc(-c2cc(F)cc(N3CCn4c(cc5c4CCCC5)C3=O)c2CO)cc(Nc2ccc(N3CCN(C4COC4)CC3)cn2)c1=O`, the inhibition was 15% (Calcium/calmodulin-dependent protein kinase type IV (CAMK4, Homo sapiens, UniProt Q16566); enzyme activity; inhibitor; 0.1 µM).
For `C[C@@H]1CC[C@H]2[C@@H](C)C(=O)O[C@@H]3O[C@@]4(C)CC[C@@H]1[C@]32OO4`, the inhibition was 17% (USP51; enzyme activity; inhibitor; 5 µM).
With `C#Cc1n[nH]c2c(-c3cn([C@@H](C)c4ccccn4)c(=O)[nH]c3=O)cc(F)cc12` the inhibition was 4.6% (AAK1; enzyme activity; inhibitor; 0.1 µM).
